Experimental data: ChEMBL document CHEMBL3822424, “Design and synthesis of 1H-pyrazolo[3,4-c]pyridine derivatives as a novel structural class of potent GPR119 agonists” (Bioorg Med Chem Lett, 2016)
Converted amounts (≈) assume the structure as drawn.

Legend:
[1] = Drug metabolism in human liver microsomes after 15 mins; type: ADME; conditions: read-out: Drug metabolism
Procedure, shortened: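 Compound incubated 15 min with human liver microsomes at 1 mg protein/mL; result expressed as percent metabolized.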

[2] = biological target: T1, Glucose-dependent insulinotropic receptor (Homo sapiens, UniProt Q8TDV5); test: Agonist activity at human GPR119 expressed in Flp-In-T-Rex-HEK293 cells after 30 mins by cAMP accumulation assay; type: functional, cell-based
T1 sequence (Q8TDV5 whole entry): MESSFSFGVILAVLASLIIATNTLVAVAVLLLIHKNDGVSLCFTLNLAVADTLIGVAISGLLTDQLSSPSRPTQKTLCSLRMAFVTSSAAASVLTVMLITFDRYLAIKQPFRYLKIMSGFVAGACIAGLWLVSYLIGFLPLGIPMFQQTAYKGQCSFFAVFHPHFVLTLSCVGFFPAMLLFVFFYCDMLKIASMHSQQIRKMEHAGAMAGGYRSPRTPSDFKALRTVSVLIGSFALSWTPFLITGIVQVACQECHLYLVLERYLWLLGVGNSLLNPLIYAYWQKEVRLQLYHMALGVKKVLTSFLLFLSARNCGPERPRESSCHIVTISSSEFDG
Procedure, shortened: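 Flp-In-T-Rex-HEK293 cells overexpressing human GPR119, induced with tetracycline for 24 h, plated at 5000 cells/well in D-MEM assay buffer with 1 mM IBMX and 0.01% BSA. Cells exposed to compound for 30 min at 37 °C. cAMP read by HTRF kit (HiRange). Response = stimulated minus basal cAMP. EC50 = concentration giving 50% of maximal response.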

[3] = Thermodynamic solubility of the compound in phosphate buffer at pH 6.8; type: physicochemical; conditions: read-out: Therm_solubility
Procedure, shortened: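 Thermodynamic solubility measured in pH 6.8 phosphate buffer.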

[4] = Half life in Sprague-Dawley rat at 3 mg/kg, iv; type: ADME, organism-based; conditions: in vivo
[5] = Oral bioavailability in Sprague-Dawley rat at 10 mg/kg; type: ADME, organism-based; conditions: in vivo
[6] = Permeability of the compound at pH 6.2 by PAMPA; type: ADME; conditions: read-out: permeability
[7] = Volume of distribution at steady state in Sprague-Dawley rat at 3 mg/kg, iv; type: ADME, organism-based; conditions: in vivo, read-out: Vdss
[8] = AUC (0 to infinity) in Sprague-Dawley rat at 10 mg/kg, po; type: ADME, organism-based; design: dose 10 mg/kg, time infinity, route oral; conditions: in vivo
[9] = Clearance in Sprague-Dawley rat at 3 mg/kg, iv; type: ADME, organism-based; conditions: in vivo

| SMILES | metabolised at 0.25 h [1] [%] | EC50 [2] [nM] | further results |
| --- | --- | --- | --- |
| CC(C)(OC(=O)N1CCC(n2ncc3cc(-c4ccc(S(C)(=O)=O)cc4)ncc32)CC1)C(F)F | 3.9 | 23 | – |
| CC(C)OC(=O)N1CCC(n2ncc3cc(-c4ccc(S(C)(=O)=O)cc4)ncc32)CC1 | 24.1 | 42 | solubility thermodynamic [3]: 0.67 µg/mL (≈ 1.51 µM) |
| CC(C)COC(=O)N1CCC(n2ncc3cc(-c4ccc(S(C)(=O)=O)cc4)ncc32)CC1 | 79.8 | 11 | – |
| Cc1ccc(N2CCC(n3ncc4cc(-c5ccc(S(C)(=O)=O)cc5)ncc43)CC2)nc1 | 44.1 | 30 | – |
| CCc1cnc(N2CCC(n3ncc4cc(-c5cc(F)c(C(=O)NCCO)cc5F)ncc43)CC2)nc1 | 35.8 | 15 | solubility thermodynamic [3]: 0.69 µg/mL (≈ 1.36 µM) |
| CC(C)OC(=O)N1CCC(n2ncc3cc(-c4cc(F)c(C(=O)N(C)C)cc4F)ncc32)CC1 | – | 46 | – |
| CC(C)(OC(=O)N1CCC(n2ncc3cc(-c4ccc(S(C)(=O)=O)cc4F)ncc32)CC1)C(F)F | 2.1 | 10 | solubility thermodynamic [3]: < 0.06 µg/mL |
| CC(C)CCN1CCC(n2ncc3cc(-c4ccc(S(C)(=O)=O)cc4)ncc32)CC1 | – | 220 | – |
| CC(C)OC(=O)N1CCC(n2ncc3cc(-c4ccc(S(C)(=O)=O)cc4F)ncc32)CC1 | – | 27 | – |
| CC(C)OC(=O)N1CCC(n2ncc3cc(Oc4cccc(S(C)(=O)=O)c4)ncc32)CC1 | – | 266 | – |
| CC(C)(C)OC(=O)N1CCC(n2ncc3cc(-c4ccc(S(C)(=O)=O)cc4)ccc32)CC1 | – | 31 | – |
| CCNC(=O)c1cc(F)c(-c2cc3cnn(C4CCN(C(=O)OC(C)C)CC4)c3cn2)cc1F | – | 10 | – |
| CCCNC(=O)c1cc(F)c(-c2cc3cnn(C4CCN(C(=O)OC(C)C)CC4)c3cn2)cc1F | – | 14 | – |
| CCc1cnc(N2CCC(n3ncc4cc(-c5ccc(S(C)(=O)=O)cc5)ncc43)CC2)nc1 | 20.3 | 13 | – |

Continued by falling EC50 [2], values first:

| metabolised at 0.25 h [1] [%] | EC50 [2] [nM] | SMILES | further results |
| --- | --- | --- | --- |
| – | 197 | CC(C)OC(=O)N1CCC(n2ncc3cc(-c4ccc(S(C)(=O)=O)nc4)ncc32)CC1 | – |
| – | 177 | CC(C)OC(=O)N1CCC(n2ncc3cc(Oc4ccc(S(C)(=O)=O)cc4)ncc32)CC1 | – |
| – | 97 | CC(C)OC(=O)N1CCC(n2ncc3cc(-c4ccc(C(N)=O)cc4F)ncc32)CC1 | – |
| – | 92 | CC(C)OC(=O)N1CCC(n2ncc3cc(-c4cc(F)c(C(=O)NCCO)cc4F)ncc32)CC1 | – |
| – | 63 | CC(C)(C)OC(=O)N1CCC(n2nnc3cc(-c4ccc(S(C)(=O)=O)cc4)ccc32)CC1 | – |
| – | 52 | CC(C)OC(=O)N1CCC(n2ncc3cc(-c4cc(F)c(C(N)=O)cc4F)ncc32)CC1 | – |
| – | 20 | CC(C)(C)OC(=O)N1CCC(n2ncc3cc(-c4ccc(S(C)(=O)=O)cc4)ncc32)CC1 | – |
| 14.3 | 4 | CCc1cnc(N2CCC(n3ncc4cc(-c5ccc(S(C)(=O)=O)cc5F)ncc43)CC2)nc1 | half-life [4]: 37 min; bioavailability [5]: 12.6%; Papp [6]: 112 ×10⁻⁶ cm/s; solubility thermodynamic [3]: 0.34 µg/mL (≈ 0.707 µM); Vd [7]: 0.537 L/kg; AUC(0-inf) [8]: 1930 ng·h/mL; clearance [9]: 12.7 mL/min/kg |
